ADAM17 inh: ADAM17 inhibition, QFRET primary screen; P78536; recombinant ADAM17, EDANS/DABCYL FRET peptide cleavage; inhibition, % at 6.95 µM; actives 0.83% (n = 370,000);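 active = inhibition above the mean of compounds lying between control limits plus 3 SD, set per campaign, cut at about 8.5% in these data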
MT1-MMP act inh: MT1-MMP (human) activation inhibition; HT1080 RFP-PRO-GFP cells, GFP/RFP ratio fluorescence, overnight; percent of plate control window, DMSO zero; GFP/RFP ratio change, % at 20 µM; actives 0.061% (n = 360,000);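 active = GFP/RFP ratio change of at least 30% with cell ATP level not reduced by more than half and red fluorescence within 50% of control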
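Assay system: HT1080 cells carrying an RFP-PRO-GFP reporter | Dosing: Single dose of 20 µM compound, 1% DMSO final | Incubation: Cells overnight before dosing, compound overnight, 37 °C, 5% CO2 | Evaluation: GFP/RFP fluorescence ratio | Control set: DMSO and RFP-L50D-GFP cell wells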
ADAM10 inh: ADAM10 inhibition, QFRET primary screen. actives 0.62% (n = 370,000). inhibition, % at 7 µM. O14672. AID 720582. recombinant ADAM10, EDANS/DABCYL FRET peptide cleavage, 3 h;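 active = inhibition above a per-campaign cutoff equal to the mean of compounds falling between control-based bounds plus 3 SD, cut at about 20% in these data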
Tn6 DDE FP: inhibitors of Tn6 peptide binding to human fibrin DD(E); Fibrin DD(E) TRITC-Tn6 fluorescence polarization displacement; inhibition, % at 8.3 µM; actives 0.21% (n = 370,000);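 active = inhibition above a per-campaign cutoff: mean of compounds within control limits plus 3 SD, cut at about 15% in these data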
Target sequence (P02675 whole entry, looked up): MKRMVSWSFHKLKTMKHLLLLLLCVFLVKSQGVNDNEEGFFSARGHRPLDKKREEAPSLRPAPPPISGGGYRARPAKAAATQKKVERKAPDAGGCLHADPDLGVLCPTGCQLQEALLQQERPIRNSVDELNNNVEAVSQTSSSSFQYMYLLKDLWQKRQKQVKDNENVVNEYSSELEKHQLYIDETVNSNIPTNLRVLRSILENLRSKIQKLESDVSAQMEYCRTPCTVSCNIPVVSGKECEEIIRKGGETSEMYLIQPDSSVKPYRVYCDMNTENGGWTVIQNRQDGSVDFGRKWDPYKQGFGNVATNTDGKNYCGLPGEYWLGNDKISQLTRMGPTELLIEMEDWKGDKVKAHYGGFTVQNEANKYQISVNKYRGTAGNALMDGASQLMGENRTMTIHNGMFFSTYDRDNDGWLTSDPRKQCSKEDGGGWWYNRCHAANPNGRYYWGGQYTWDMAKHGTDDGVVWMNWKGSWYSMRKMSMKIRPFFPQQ
DDE Tn7 FP inh: DD(E)-Tn7 binding inhibition, primary FP screen; AID 720508; FP displacement of FITC-Tn7 peptide from fibrin DD(E); 0% = median of compound wells per plate; inhibition, % at 8.3 µM; P02675; actives 0.13% (n = 370,000);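 active = inhibition above the mean of compounds falling within the control limits plus 3 SD of them, cut at about 14% in these data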
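Assay system: Human fibrin DD(E) protein | Medium: Tris buffer with calcium and detergent, pH 7.8 | Reagent: 0.1 µM fluorescent Tn7 | Compound dosing: Single point at 8.3 µM | Times: 10 min preincubation, 3 h with tracer, room temperature | Detection: Fluorescence polarization of the labelled Tn7 tracer | Controls: Aha-Tn7 high control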
ADAM10 counter: inhibits human ADAM10 in ADAM17 exosite counter-screen. shares compounds with ADAM17 inh. recombinant ADAM10, EDANS/DABCYL FRET peptide cleavage, 3 h. inhibition, % at 6.95 µM. actives 47% (n = 2,900);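 active = mean inhibition over the triplicate runs exceeds the activity threshold set in the earlier primary screen, cut at about 20% in these data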
ADAM17 confirm: confirmation of inhibitors of human ADAM17; inhibition, % at 6.95 µM; shares compounds with ADAM17 inh; actives 65% (n = 2,900); recombinant ADAM17, EDANS/DABCYL QFRET peptide cleavage;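 active = mean inhibition across replicates above the hit cutoff set in the primary screen, cut at about 8.5% in these data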
Hits are given with their value; n = inactive; x = not tested or not shown. Sampled rows, rich in hits. Any-hit rate of the full collection: about 1.6%.

SMILES | ADAM17 inh | MT1-MMP act inh | ADAM10 inh | Tn6 DDE FP | DDE Tn7 FP inh | ADAM10 counter | ADAM17 confirm
CC(C)(C)c1ccc(-c2nnc(SCC(=O)Nc3ccccc3-c3ccccc3)n2Cc2ccco2)cc1 | 11.4 | x | n | n | n | 20.4 | 17.1
CC(C)C[C@@H]1COc2cccc(NCCO)c2S(=O)(=O)N1 | n | x | n | n | n | x | x
COCCN1C(=O)[C@H]2C[C@@]13O[C@H](C1CCCCC1)N=C3CC1c3ccccc3C[C@@]12C (some centres not stated) | n | x | n | n | n | x | x
C[C@H](CO)N1C[C@H](C)[C@@H](CN(C)S(=O)(=O)c2ccc(F)cc2)Oc2ccc(NC(=O)Cc3ccccc3)cc2C1=O | n | n | n | n | n | x | x
COc1ccc(C2CC(c3ccccc3)=NN2C(=O)CN2N=NC3C(=O)N(c4cccc(F)c4)C(=O)C32)cc1 (configuration not stated) | 14 | n | n | n | n | n | n
COc1cccc(/C=N/NC(=O)CN(CCc2ccccc2)S(=O)(=O)c2ccc(NC(C)=O)cc2)c1 | 10.8 | n | n | n | n | 23.6 | 14.3
COc1ccc2[nH]c(=O)c(CN(C(=O)c3ccncc3)C(C)C)cc2c1 | n | n | n | n | n | x | x
CCOc1ccc(CCNC(=O)CN2C(=O)c3cccnc3Oc3ccc(Cl)cc32)cc1 | 11 | n | n | n | n | 21 | 19
Cn1cc(C(=O)c2ccc(Cl)cc2Cl)cc1C(=O)N/N=C(\N)COc1ccc(Cl)cc1 | 11 | n | n | n | n | 22 | 16
O=C(CSc1nnc(-c2ccco2)n1-c1ccc(Cl)cc1)Nc1ccccc1-c1ccccc1 | n | x | n | n | n | x | x
Cc1cc(F)ccc1-c1cc(C(=O)NCc2ccc(C(F)(F)F)cc2)[nH]n1 | 11 | n | n | n | n | 24 | 13
Cc1ccc(C(C(=O)NCc2ccco2)N(CCc2ccccc2)C(=O)Cn2nnc3ccccc32)o1 (configuration not stated) | 10 | n | n | n | n | n | 10
CC1=CC(c2ccccc2)n2nc(NS(=O)(=O)c3ccc(C)cc3)nc2N1 (configuration not stated) | n | n | n | n | n | x | x
CCOC(=O)c1sc(NC(=O)Nc2ccccc2)cc1C | 9.2 | n | n | n | n | n | n
O=C(COc1ccccc1F)NNC(=O)c1cccc(-n2cccc2)c1 | 15 | n | n | n | n | n | n
COc1cccc(C2NC(=S)N(Cc3ccccc3)C(C)=C2C(C)=O)c1 (configuration not stated) | n | x | n | n | n | x | x
COc1ccc(S(=O)(=O)N(CC(=O)NCc2ccccn2)Cc2ccccc2)cc1 | n | n | n | n | n | x | x
O=C(Nc1ccc2c(c1)OCO2)OC1CC2CC1[C@H]1CCCCN1[C@H]2Cc1ccccc1 (some centres not stated) | n | x | n | n | n | x | x
CCC[C@H]1[C@@H](OC(=O)NCCc2ccccc2)CC[C@@]23CCCN2C(=O)CCC[C@@H]13 | n | x | n | n | n | x | x
COc1ccc(C2C(C(C)=O)=C(O)C(=O)N2CCO)c(OC)c1 (configuration not stated) | n | n | n | n | n | x | x
CC(=O)N1CCc2cc(Br)c(S(=O)(=O)CCC(=O)N3CCN(c4ccccn4)CC3)cc21 | n | x | n | n | n | x | x
CCc1ccccc1Nc1cc(C(=O)NCc2ccccn2)c2ccccc2n1 | 9.0 | n | n | n | n | n | n
CCCN(CC(=O)Nc1ccccc1OC)C(=O)c1ccc2[nH]c3c(c2c1)CC(C)CC3 (configuration not stated) | 13 | x | n | n | n | 29 | 16
Cc1cc(/C=C2\NC(=S)N(C)C2=O)ccc1N1CCCC1 | 8.9 | n | n | n | n | n | n

Source: PubChem BioAssay (several laboratories)
